Assay [1] deals with T1, Human immunodeficiency virus type 1 integrase (Human immunodeficiency virus 1, UniProt Q7ZJM1, Y99S). The assay can be described thus: Inhibition of HIV1 integrase Y99S mutant strand transfer activity.
Assay [2] deals with T2, Human immunodeficiency virus type 1 integrase (Human immunodeficiency virus 1, UniProt Q7ZJM1). The assay can be described thus: Inhibition of HIV1 integrase strand transfer activity. In outline: (§1)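 Wild-type HIV-1 IN, expressed in E. coli BL21(DE3)pLysS after 1 mM IPTG induction, was preincubated at 200 nM final with inhibitor at 30 °C for 30 min. The buffer held 50 mM NaCl, HEPES pH 7.5, 10% glycerol, 7.5 mM MnCl2, 0.1 mg/ml BSA, 10 mM 2-mercaptoethanol, 10% DMSO and 25 mM MOPS pH 7.2. IC50 was taken from the reaction.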
T2 sequence (Q7ZJM1 whole entry): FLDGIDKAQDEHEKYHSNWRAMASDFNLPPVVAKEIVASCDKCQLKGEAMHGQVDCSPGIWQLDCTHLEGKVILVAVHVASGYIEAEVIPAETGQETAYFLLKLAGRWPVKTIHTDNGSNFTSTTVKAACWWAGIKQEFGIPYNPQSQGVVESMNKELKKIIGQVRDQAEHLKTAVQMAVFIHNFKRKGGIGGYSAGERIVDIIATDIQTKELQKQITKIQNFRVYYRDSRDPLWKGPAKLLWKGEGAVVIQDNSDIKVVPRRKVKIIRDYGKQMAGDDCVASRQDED

Assay [3] concerns the target T3, Human immunodeficiency virus type 1 integrase (Human immunodeficiency virus 1, UniProt Q7ZJM1, H114A). Put plainly: Inhibition of HIV1 integrase H114A mutant strand transfer activity.
For assay [4], the target named is T2, Human immunodeficiency virus type 1 integrase. Put plainly: Inhibition of HIV1 integrase 3'-end processing activity in presence of magnesium. In short, it runs like this: (§2)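 Wild-type HIV-1 IN (200 nM final), expressed in E. coli BL21(DE3)pLysS, was preincubated with inhibitor for 30 min at 30 °C in HEPES/MOPS buffer containing glycerol, BSA and 10% DMSO, with Mg2+ as the cofactor. IC50 was derived.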

The target of assay [5] is T1, Human immunodeficiency virus type 1 integrase. The assay can be described thus: Inhibition of HIV1 integrase Y99S mutant 3'-end processing activity.
The target of assay [6] is T2, Human immunodeficiency virus type 1 integrase. Put plainly: Inhibition of HIV1 integrase strand transfer activity in presence of magnesium. In short, it runs like this:
as §2

For assay [7] the target is unchanged. Put plainly: Inhibition of HIV1 integrase 3'-end processing activity. In outline: as §1
The target in assay [8] is T3, Human immunodeficiency virus type 1 integrase. The assay can be described thus: Inhibition of HIV1 integrase H114A mutant 3'-end processing activity.

T3 sequence (Q7ZJM1 entry or part of it H114A): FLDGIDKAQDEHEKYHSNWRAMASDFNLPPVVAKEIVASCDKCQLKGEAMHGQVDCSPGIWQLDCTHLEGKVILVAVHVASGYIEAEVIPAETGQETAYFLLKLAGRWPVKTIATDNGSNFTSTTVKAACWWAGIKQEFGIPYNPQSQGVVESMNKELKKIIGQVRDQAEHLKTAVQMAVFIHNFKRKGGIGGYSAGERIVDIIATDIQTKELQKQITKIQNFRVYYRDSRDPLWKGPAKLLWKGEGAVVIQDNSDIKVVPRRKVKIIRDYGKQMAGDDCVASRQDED
T1 sequence (Q7ZJM1 entry or part of it Y99S): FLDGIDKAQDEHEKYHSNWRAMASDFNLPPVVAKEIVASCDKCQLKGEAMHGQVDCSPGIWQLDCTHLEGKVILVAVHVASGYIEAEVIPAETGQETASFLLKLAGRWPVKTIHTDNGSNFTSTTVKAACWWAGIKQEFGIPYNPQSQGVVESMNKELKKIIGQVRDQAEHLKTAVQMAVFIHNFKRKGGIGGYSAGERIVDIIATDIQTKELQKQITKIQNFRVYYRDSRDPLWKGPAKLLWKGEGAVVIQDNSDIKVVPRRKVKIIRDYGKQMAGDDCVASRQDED

With `Cc1cc2c(cc1Cl)SC(C(=O)c1ccc(Cl)cc1)NS2(=O)=O` (centres undefined), the IC50 in assay [1] was found to be 20 µM; in assay [2], 4 µM; in assay [3] it was 16 µM; in assay [4], 63 µM; in assay [5] it was 90 µM; in assay [6] it was 40 µM. The IC50 in assay [7] stood at 6 µM; in assay [8] it was 18 µM.
Regarding `O=C(c1ccc(Cl)cc1)C1NS(=O)(=O)c2ccc(Cl)cc2S1` (centres undefined), the IC50 in assay [1] came out at 20 µM; in assay [2], 4 µM; in assay [3] it was 18 µM; in assay [4], 51 µM; in assay [5], 100 µM; in assay [6], 25 µM. In addition, the IC50 in assay [7] stood at 8 µM; in assay [8] it was 20 µM.
For the compound `Cc1cc(Cl)cc2c1S(=O)(=O)NC(C(=O)c1ccc(Cl)cc1)S2` (centres undefined), the results for the IC50 in assay [2] and in assay [7] were 14 µM and 23 µM, respectively.
In the same order, the values of `Cc1cc2c(cc1Cl)SC(C(=O)c1ccc(Br)cc1)NS2(=O)=O` (centres undefined) are 3 µM and 4 µM.
In the case of `Cc1cc2c(cc1Cl)SC(C(=O)c1ccc(Br)cc1)=NS2(=O)=O`, the IC50 in assay [2] and in assay [7] was 30 µM throughout.
Take `O=C(c1ccc2ccccc2c1)C1NS(=O)(=O)c2ccc(Cl)cc2S1` (centres undefined): the IC50 is 15 µM in assay [1]; 3 µM in assay [2]; 15 µM in assay [3]; 55 µM in assay [4]; 100 µM in assay [5]; 28 µM in assay [6]. Moreover, the IC50 came out at 8 µM in assay [7] and 9 µM in assay [8].
Take `O=C(C1=NS(=O)(=O)c2ccc(Cl)cc2S1)c1ccc(Cl)c(Cl)c1`: the IC50 in assay [1] amounted to 20 µM; in assay [2], 124 µM; in assay [3], 18 µM; in assay [5], 90 µM; in assay [7], 61.2 µM; in assay [8], 18 µM.
For `Cc1cc2c(cc1Cl)SC(C(=O)c1ccccc1)NS2(=O)=O` (centres undefined), the IC50 in assay [1] is 18 µM; in assay [2] it was 5 µM; in assay [3], 9 µM; in assay [4], 60 µM; in assay [5] it was 90 µM; in assay [6], 27 µM. For the same compound, the values for the IC50 in assay [7] and in assay [8] were 7 µM and 15 µM, respectively.
Regarding `Cc1cc2c(cc1Cl)SC(C(=O)c1ccc(Cl)cc1)=NS2(=O)=O`, the IC50 in assay [1] was determined as 20 µM; in assay [2], 65 µM; in assay [3], 16 µM; in assay [5], 90 µM; in assay [7] it was 30 µM; in assay [8], 18 µM.
`O=C(C1=NS(=O)(=O)c2ccc(Cl)cc2S1)c1ccc2ccccc2c1`: the IC50 stood at 15 µM in assay [1]; 8 µM in assay [2]; 15 µM in assay [3]; 100 µM in assay [5]; 8 µM in assay [7]; 9 µM in assay [8].
As to `Cc1cc2c(cc1Cl)SC(C(=O)c1ccccc1)=NS2(=O)=O`, the IC50 was determined as 18 µM in assay [1]; 12 µM in assay [2]; 9 µM in assay [3]; 90 µM in assay [5]; 12 µM in assay [7]; 15 µM in assay [8].
Turning to `Cc1cc(Cl)cc2c1S(=O)(=O)N=C(C(=O)c1ccc3ccccc3c1)S2`, the IC50 in assay [1] came to 23 µM; in assay [2] it was 7 µM; in assay [3] it was 23 µM; in assay [5] it was 70 µM; in assay [7], 22 µM; in assay [8], 33 µM.
For `Cc1cc2c(cc1Cl)SC(C(=O)c1cccc([N+](=O)[O-])c1)NS2(=O)=O` (centres undefined), the IC50 in assay [2] is 28 µM; in assay [7], 32 µM.
Regarding `Cc1cc(Cl)cc2c1S(=O)(=O)N=C(C(=O)c1ccc(Cl)c(Cl)c1)S2`, the IC50 in assay [2] is 25 µM; in assay [7], 17 µM.
In the same order, the values of `Cc1cc(Cl)cc2c1S(=O)(=O)N=C(C(=O)c1ccc(Cl)cc1)S2` are 25 µM and 22 µM.
Take `Cc1cc2c(cc1Cl)SC(C(=O)c1cccc([N+](=O)[O-])c1)=NS2(=O)=O`: the IC50 is 50 µM in assay [2] and 57 µM in assay [7].
On the same counts, the results for `COc1ccc(C(=O)C2NS(=O)(=O)c3cc(C)c(Cl)cc3S2)cc1` (centres undefined) are 17 µM and 38 µM.
For `O=C(c1ccc(Cl)c(Cl)c1)C1NS(=O)(=O)c2ccc(Cl)cc2S1` (centres undefined), the IC50 in assay [1] is 20 µM; in assay [2], 5 µM; in assay [3], 18 µM; in assay [4], 58 µM; in assay [5], 90 µM; in assay [6] it was 25 µM. Moreover, the IC50 is 9 µM in assay [7] and 18 µM in assay [8].
For the compound `Cc1cc2c(cc1Cl)SC(C(=O)c1ccc(Cl)c(Cl)c1)=NS2(=O)=O`, the half-maximal inhibitory concentration (IC50) in assay [2] was 7 µM; in assay [7], 15 µM.
Take `Cc1cc2c(cc1Cl)SC(C(=O)c1ccc3ccccc3c1)NS2(=O)=O` (centres undefined): the IC50 in assay [2] was determined as 30 µM; in assay [7], 57 µM.
`Cc1cc2c(cc1Cl)SC(C(=O)c1ccc(Cl)c(Cl)c1)NS2(=O)=O` (centres undefined): the IC50 in assay [2] is 10 µM; in assay [7], 20 µM.
In the same order, the values of `O=C(c1ccc(Cl)c(Cl)c1)C1NS(=O)(=O)c2ccccc2S1` (centres undefined) are 15 µM and 22 µM.
On the same counts, the results for `Cc1cc2c(cc1Cl)SC(C(=O)c1ccc3ccccc3c1)=NS2(=O)=O` are 3 µM and 28 µM.
In the case of `Cc1cc(Cl)cc2c1S(=O)(=O)NC(C(=O)c1ccc3ccccc3c1)S2` (centres undefined), the IC50 is 23 µM in assay [1]; 6 µM in assay [2]; 23 µM in assay [3]; 83 µM in assay [4]; 70 µM in assay [5]; 51 µM in assay [6]. For the same compound, the IC50 is 9 µM in assay [7] and 33 µM in assay [8].
`O=C(C1=NS(=O)(=O)c2ccc(Cl)cc2S1)c1ccc(Cl)cc1`: the IC50 in assay [1] amounted to 20 µM; in assay [2], 90 µM; in assay [3], 18 µM; in assay [5], 100 µM; in assay [7], 100 µM; in assay [8], 20 µM.
As for `COc1ccc(C(=O)C2=NS(=O)(=O)c3cc(C)c(Cl)cc3S2)cc1`, the half-maximal inhibitory concentration (IC50) in assay [2] turned out to be 33 µM; in assay [7] it was 30 µM.
In the same order, the values of `Cc1cc(Cl)cc2c1S(=O)(=O)NC(C(=O)c1ccc(Cl)c(Cl)c1)S2` (centres undefined) are 14 µM and 20 µM.

For the origin of these results see ChEMBL document CHEMBL1154472, “Synthesis and anti-HIV-1 integrase activities of 3-aroyl-2,3-dihydro-1,1-dioxo-1,4,2-benzodithiazines” (Eur J Med Chem, 2009).
